Experimental data published in ChEMBL document CHEMBL3102822, “Synthesis, biological evaluation and molecular docking studies of benzyloxyacetohydroxamic acids as LpxC inhibitors” (Bioorg Med Chem, 2014).
pIC50, pKi: −log10 of the molar value. Activity calls are given as the source filed them. The rule behind the calls is not given here.

How the values were obtained:
[1] = target: T1, UDP-3-O-acyl-N-acetylglucosamine deacetylase (Escherichia coli K-12, UniProt P0A725); assay: Inhibition of Escherichia coli LpxC using UDP-3-O-[(R)-3-hydroxymyristoyl]-N-acetylglucosamine as substrate incubated for 30 mins prior to enzyme addition by fluorescence assay
T1 sequence (P0A725 whole entry): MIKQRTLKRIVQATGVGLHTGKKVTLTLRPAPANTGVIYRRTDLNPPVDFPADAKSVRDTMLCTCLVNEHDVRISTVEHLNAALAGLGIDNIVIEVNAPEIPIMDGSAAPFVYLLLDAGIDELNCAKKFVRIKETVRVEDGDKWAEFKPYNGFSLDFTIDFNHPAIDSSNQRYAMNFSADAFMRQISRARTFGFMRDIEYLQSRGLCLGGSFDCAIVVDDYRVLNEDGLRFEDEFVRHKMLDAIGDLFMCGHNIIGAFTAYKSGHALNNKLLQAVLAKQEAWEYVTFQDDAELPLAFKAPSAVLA

[2] = test system: Escherichia coli; assay: Antimicrobial activity against Escherichia coli D22 at 10 mM after overnight incubation by agar disc diffusion method; assay type: functional; details: read-out: DIZ
Summary of the method: (§1)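 Strains grown overnight in LB broth at 37 °C, 200 rpm; 150 µL overnight suspension spread on LB agar. 15 µL of compound (10 mM stock in DMSO) applied to 6 mm filter paper discs; DMSO negative and CHIR-090 positive controls. Plates incubated overnight at 37 °C; zone of inhibition diameter measured, mean ± SD of three independent experiments.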

[3] = test system: Escherichia coli; assay: Antimicrobial activity against Escherichia coli BL21(DE3) at 10 mM after overnight incubation by agar disc diffusion method; assay type: functional; details: read-out: DIZ; summary of the method: as §1
[4] = target: T2, UDP-3-O-acyl-N-acetylglucosamine deacetylase (Escherichia coli K-12) (UniProt P0A725); assay: Inhibition of Escherichia coli LpxC using UDP-3-O-[(R)-3-hydroxymyristoyl]-N-acetylglucosamine as substrate up to 200 uM incubated for 30 mins prior to enzyme addition by fluorescence assay
T2 sequence (whole entry): T1 sequence (P0A725 whole entry)
Summary of the method: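 Purified E. coli LpxC (stored in 50 mM Bis/Tris pH 6.0, 150 mM NaCl). 40 mM MES pH 6.0 with 25 µM substrate, 80 µM DTT, 0.02% Brij 35; inhibitors in DMSO, 0.2 nM–200 µM, 30 min at 37 °C shaking before adding 500 ng enzyme. Stopped with NaOH, neutralized with acetic acid; product derivatized with o-phthaldialdehyde-2-mercaptoethanol in borax, fluorescence ex 340/em 460 nm. IC50 converted to Ki by Cheng-Prusoff (KM 4 µM); mean ± SD, n=3.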

Row | pIC50 [1] | inhibition [4] | SMILES | pKi [1] | zone of inhibition at 10000 µM [2] [mm] | zone of inhibition at 10000 µM [3] [mm]
1 | < 3.70 | – | O=C(CO[C@@H](CO)c1ccc(Br)cc1)NO | – | < 6 | < 6
2 | – | – | C[C@@H](O)[C@H](NC(=O)c1ccc(C#Cc2ccc(CN3CCOCC3)cc2)cc1)C(=O)NO | – | 30.3 | 24.6
3 | < 3.70 | inactive | O=C(CO[C@H](CO)c1ccc(Br)cc1)NO | – | < 6 | < 6
4 | < 3.70 | inactive | C#Cc1ccc([C@@H](CO)OCC(=O)NO)cc1 | – | < 6 | < 6
5 | < 3.70 | – | C[Si](C)(C)C#Cc1ccc([C@H](CO)OCC(=O)NO)cc1 | – | 7.2 | 7.1
6 | < 3.70 | – | O=C(CO[C@@H](CO)c1ccccc1)NO | – | < 6 | < 6
7 | < 3.70 | – | O=C(COCc1ccc(C#Cc2ccccc2)cc1)NO | – | 13.2 | 10.6
8 | < 3.70 | – | C#Cc1ccc([C@H](CO)OCC(=O)NO)cc1 | – | < 6 | < 6
9 | < 3.70 | inactive | C[Si](C)(C)C#Cc1ccc([C@@H](CO)OCC(=O)NO)cc1 | – | 7.5 | < 6
10 | < 3.70 | – | O=C(NO)[C@H]1O[C@@H](c2ccc(C#Cc3ccc(CN4CCOCC4)cc3)cc2)[C@@H](O)[C@H]1O | – | 13.1 | < 6
11 | < 3.70 | – | O=C(CO[C@H](CO)c1ccccc1)NO | – | < 6 | < 6

Row | SMILES | pIC50 [1] | inhibition [4] | pKi [1] | zone of inhibition at 10000 µM [2] [mm] | zone of inhibition at 10000 µM [3] [mm]
12 | O=C(CO[C@H](CO)c1ccc(C#Cc2ccc(CN3CCOCC3)cc2)cc1)NO | 6.16 | – | 7.02 | 21.2 | 13.4
13 | O=C(NO)[C@H](CO)O[C@H](CO)c1ccc(C#Cc2ccc(CN3CCOCC3)cc2)cc1 | 5.59 | – | 6.45 | 20.8 | 9
14 | O=C(CO[C@@H](CO)c1ccc(C#Cc2ccccc2)cc1)NO | 4.50 | – | 5.36 | 13 | 9.1
15 | O=C(CO[C@@H](CO)c1ccc(C#Cc2ccc(CN3CCOCC3)cc2)cc1)NO | 3.70 | – | 4.56 | 12.3 | 8.7
16 | O=C(COCc1ccc(C#Cc2ccc(CN3CCOCC3)cc2)cc1)NO | 4.98 | – | 5.84 | 20.3 | 16.5
17 | O=C(CO[C@H](CO)c1ccc(C#Cc2ccccc2)cc1)NO | 6.32 | – | 7.18 | 20.5 | 9.5
